Laboratory results taken from ChEMBL document CHEMBL4308915, “Synthesis of novel pyrazoline derivatives and the evaluation of death mechanisms involved in their antileukemic activity” (Bioorg Med Chem, 2019).
Activity calls are given as the source filed them. The calls are words filed in the database; no cut-off is given here.

Key:
Jurkat [1] = assay: Cytotoxicity against human Jurkat cells assessed as reduction in cell viability after 48 hrs by MTT assay; format: functional, cell-based
[2] = Hemolytic activity in human RBC at 2 times IC50 relative to control; format: ADME, cell-based, Erythrocyte; conditions: red blood cells (erythrocytes), read-out: Activity
Summary of the method: (§1)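 RBC from healthy non-smoking volunteers incubated with increasing concentrations of the selected pyrazolines. Saline served as the 0% lysis control and distilled water as the 100% lysis control. Percent hemolysis calculated relative to these controls.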

B16-F10 [3] = assay: Cytotoxicity against mouse B16F10 cells assessed as reduction in cell viability after 72 hrs by MTT assay; format: functional, cell-based; conditions: B16-F10, 72 h
K562 [4] = assay: Cytotoxicity against human K562 cells assessed as reduction in cell viability after 48 hrs by MTT assay; format: functional, cell-based; conditions: K562, 48 h
PBMC [5] = assay: Cytotoxicity against human PBMC assessed as reduction in cell viability after 24 hrs by MTT assay; format: cell-based
K562 [6] = assay: Induction of apoptosis in human K562 cells assessed as decrease in survivin level at 55.7 uM after 12 hrs by flow cytometric analysis relative to control; format: functional
B16-F10 [7] = assay: Cytotoxicity against mouse B16F10 cells assessed as reduction in cell viability after 48 hrs by MTT assay; format: functional, cell-based; conditions: B16-F10, 48 h
Daudi [8] = assay: Cytotoxicity against human Daudi cells assessed as reduction in cell viability after 72 hrs by MTT assay; format: functional, cell-based
[9] = Hemolytic activity in human RBC at 3 times IC50 relative to control; format: ADME, cell-based, Erythrocyte; conditions: red blood cells (erythrocytes), read-out: Activity; summary of the method: as §1
Jurkat [10] = assay: Induction of apoptosis in human Jurkat cells assessed as decrease in survivin level at 33.7 uM after 12 hrs by flow cytometric analysis relative to control; format: functional
K562 [11] = assay: Cytotoxicity against human K562 cells assessed as reduction in cell viability after 24 hrs by MTT assay; format: functional, cell-based; conditions: K562, 24 h
Summary of the method: (§2)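 MTT viability after 24 h exposure. Cells seeded at 5x10^4 per well and tested at 1-100 µM. Optical density of untreated cells set as 100% viable. IC50 derived by curve fitting. PBMC from healthy non-smoking volunteers, isolated by Ficoll-Hypaque.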

PBMC [12] = assay: Cytotoxicity against human PBMC assessed as reduction in cell viability after 72 hrs by MTT assay; format: cell-based
Jurkat [13] = assay: Induction of apoptosis in human Jurkat cells assessed as increase in membrane blebbing at 33.7 uM by acridine orange/ethidium bromide staining-based fluorescence microscopic analysis; format: functional, cell-based
Jurkat [14] = assay: Induction of apoptosis in human Jurkat cells assessed as increase in FasR expression at 33.7 uM after 12 hrs by flow cytometric analysis relative to control; format: functional
Jurkat [15] = assay: Cytotoxicity against human Jurkat cells assessed as reduction in cell viability after 72 hrs by MTT assay; format: functional, cell-based
PBL = assay: Cytotoxicity against acute leukemia patient-derived PBL cells assessed as reduction in cell viability after 24 hrs; format: functional, cell-based; conditions: Homo sapiens
Summary of the method: (§3)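 Mononuclear cells from acute leukemia patient samples (peripheral blood or bone marrow, taken before first treatment at diagnosis or relapse) isolated by Ficoll-Hypaque.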

Jurkat [16] = assay: Induction of DNA fragmentation in human Jurkat cells assessed as increase in ladder formation at 33.7 uM after 12 hrs by ethidium bromide staining based agarose gel electrophoresis method; format: functional, cell-based
Jurkat [17] = assay: Induction of apoptosis in human Jurkat cells assessed as increase in caspase-3 expression at 33.7 uM after 12 hrs by flow cytometric analysis relative to control; format: functional
Jurkat [18] = assay: Antiproliferative activity against human Jurkat cells assessed as reduction in KI-67 expression at 33.7 uM after 12 hrs by flow cytometric analysis; format: functional, cell-based
[19] = Selectivity index, ratio of IC50 for human PBMC to IC50 for human Daudi cells after 24 hrs
Summary of the method: (§4)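 MTT viability after 24 h exposure to 1-100µM; untreated control OD taken as 100%. IC50 by curve fitting in each line and in PBMC from six healthy donors (Ficoll-Hypaque). SI = IC50 PBMC / IC50 tumor line; SI ≥5 high, 2–5 moderate, <2 low.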

[20] = (§5) Cytotoxicity against acute leukemia patient-derived bone marrow cells assessed as reduction in cell viability after 24 hrs; format: functional, cell-based; conditions: Homo sapiens; summary of the method: as §3
Homo sapiens = species on record: Homo sapiens; assay: as §5; format: functional, cell-based; summary of the method: as §3
K562 [21] = assay: Induction of apoptosis in human K562 cells assessed as increase in chromatin condensation at 55.7 uM by acridine orange/ethidium bromide staining-based fluorescence microscopic analysis; format: functional, cell-based
[22] = Hemolytic activity in human RBC at 1 time IC50 relative to control; format: ADME, cell-based, Erythrocyte; conditions: red blood cells (erythrocytes), read-out: Activity; summary of the method: as §1
Jurkat [23] = assay: Induction of apoptosis in human Jurkat cells assessed as increase in chromatin condensation at 33.7 uM by acridine orange/ethidium bromide staining-based fluorescence microscopic analysis; format: functional, cell-based
K562 [24] = assay: Induction of apoptosis in human K562 cells assessed as increase in Bax expression at 55.7 uM after 12 hrs by flow cytometric analysis relative to control; format: functional
[25] = Hemolytic activity in human RBC at 12 times IC50 relative to control; format: ADME, cell-based, Erythrocyte; conditions: red blood cells (erythrocytes), read-out: Activity; summary of the method: as §1
K562 [26] = assay: Cell cycle arrest in human K562 cells assessed as increase in accumulation at G0/G1 phase at 55.7 uM after 12 hrs by propidium iodide/RNAse staining based flow cytometric analysis relative to control; format: functional
PBMC [27] = assay: Cytotoxicity against human PBMC assessed as reduction in cell viability after 48 hrs by MTT assay; format: cell-based
K562 [28] = assay: Induction of apoptosis in human K562 cells assessed as increase in caspase-3 expression at 55.7 uM after 12 hrs by flow cytometric analysis; format: functional, cell-based
K562 [29] = assay: Cytotoxicity against human K562 cells assessed as reduction in cell viability after 72 hrs by MTT assay; format: functional, cell-based; conditions: K562, 72 h
K562 [30] = assay: Induction of apoptosis in human K562 cells assessed as increase in loss of membrane integrity at 55.7 uM by acridine orange/ethidium bromide staining-based fluorescence microscopic analysis; format: functional, cell-based
Daudi [31] = assay: Cytotoxicity against human Daudi cells assessed as reduction in cell viability after 48 hrs by MTT assay; format: functional, cell-based
[32] = Hemolytic activity in human RBC at 9 times IC50 relative to control; format: ADME, cell-based, Erythrocyte; conditions: red blood cells (erythrocytes), read-out: Activity; summary of the method: as §1
B16-F10 [33] = assay: Cytotoxicity against mouse B16F10 cells assessed as reduction in cell viability after 24 hrs by MTT assay; format: functional, cell-based; conditions: B16-F10, 24 h; summary of the method: as §2
[34] = Selectivity index, ratio of IC50 for human PBMC to IC50 for mouse B16F10 cells after 24 hrs; format: toxicity; conditions: PBMC versus B16F10 cells, read-out: Ratio IC50; summary of the method: as §4
Daudi [35] = assay: Cytotoxicity against human Daudi cells assessed as reduction in cell viability after 24 hrs by MTT assay; format: functional, cell-based; summary of the method: as §2
K562 [36] = assay: Induction of apoptosis in human K562 cells at 55.7 uM after 12 hrs by Annexin-V FITC staining-based flow cytometry relative to control; format: functional
K562 [37] = assay: Induction of apoptosis in human K562 cells assessed as increase in membrane blebbing at 55.7 uM by acridine orange/ethidium bromide staining-based fluorescence microscopic analysis; format: functional, cell-based
[38] = Selectivity index, ratio of IC50 for human PBMC to IC50 for human K562 cells after 24 hrs; format: toxicity; conditions: PBMC versus K562 cells, read-out: Ratio IC50; summary of the method: as §4
K562 [39] = assay: Antiproliferative activity against human K562 cells assessed as reduction in KI-67 expression at 55.7 uM after 12 hrs by flow cytometric analysis; format: functional, cell-based
Jurkat [40] = assay: Induction of apoptosis in human Jurkat cells assessed as increase in Bax expression at 33.7 uM after 12 hrs by flow cytometric analysis relative to control; format: functional
K562 [41] = assay: Induction of apoptosis in human K562 cells assessed as reduction in cells with intact mitochondrial membrane potential at 55.7 uM after 12 hrs by flow cytometric analysis relative to control; format: functional; parameters: scale not given: the % may be the effect or the level left
Jurkat [42] = assay: Induction of apoptosis in human Jurkat cells assessed as increase in loss of membrane integrity at 33.7 uM by acridine orange/ethidium bromide staining-based fluorescence microscopic analysis; format: functional, cell-based
Jurkat [43] = assay: Cytotoxicity against human Jurkat cells assessed as reduction in cell viability after 24 hrs by MTT assay; format: functional, cell-based; summary of the method: as §2
Jurkat [44] = assay: Cell cycle arrest in human Jurkat cells assessed as increase in accumulation at S phase at 33.7 uM after 12 hrs by propidium iodide/RNAse staining based flow cytometric analysis; format: functional
Jurkat [45] = assay: Induction of apoptosis in human Jurkat cells assessed as reduction in cells with intact mitochondrial membrane potential at 33.7 uM after 12 hrs by flow cytometric analysis relative to control; format: functional; parameters: scale not given: the % may be the effect or the level left
K562 [46] = assay: Induction of apoptosis in human K562 cells assessed as increase in FasR expression at 55.7 uM after 12 hrs by flow cytometric analysis relative to control; format: functional
Jurkat [47] = assay: Induction of apoptosis in human Jurkat cells assessed as increase in AIF release at 33.7 uM after 12 hrs by flow cytometric analysis relative to control; format: functional
[48] = Hemolytic activity in human RBC at 15 times IC50 relative to control; format: ADME, cell-based, Erythrocyte; conditions: red blood cells (erythrocytes), read-out: Activity; summary of the method: as §1
Jurkat [49] = assay: Induction of apoptosis in human Jurkat cells at 33.7 uM after 12 hrs by Annexin-V FITC staining-based flow cytometry relative to control; format: functional
[50] = Selectivity index, ratio of IC50 for human PBMC to IC50 for human Jurkat cells after 24 hrs; format: toxicity; conditions: PBMC versus Jurkat cells, read-out: Ratio IC50; summary of the method: as §4

In the case of `COc1cc(C2=NN(C(C)=O)C(c3ccc4ccccc4c3)C2)cc(OC)c1OC` (stereo not drawn), the IC50 (Jurkat [1]) is reported as 27.7 µM, the hemolysis at 2 times IC50 [2] is reported as 1.5% and the IC50 (B16-F10 [3]) is reported as 23.3 µM. The IC50 (K562 [4]) was 21.9 µM, the IC50 (PBMC [5]) was 497 µM and the Activity (K562 [6]) was 22.2%. For the same compound, the IC50 (B16-F10 [7]) was 56.6 µM, the IC50 (Daudi [8]) was 5.1 µM and the hemolysis at 3 times IC50 [9] was 1.6%. For the same compound, the Activity (Jurkat [10]) was 21.4%, the IC50 (K562 [11]) was 55.7 µM and the IC50 (PBMC [12]) was 55.3 µM. The Activity (Jurkat [13]) was “Active”, the Activity (Jurkat [14]) was 30.3% and the IC50 (Jurkat [15]) was 25.3 µM. The Activity (PBL) was “Dose-dependent effect”, the IC50 (PBL) was 27.7 to 139 µM and the Activity (Jurkat [16]) was “Active”. The Activity (Jurkat [17]) was 6.6%, the Activity (Jurkat [18]) was “Active” and the “Ratio IC50” value [19] was 10.7. For the same compound, the IC50 [20] was 16.2 to 44.6 µM, the Activity (Homo sapiens) was “Dose-dependent effect” and the Activity (K562 [21]) was “Active”. The hemolysis at 1 times IC50 [22] was 1.9%, the Activity (Jurkat [23]) was “Active” and the Activity (K562 [24]) was 16.8%. The hemolysis at 12 times IC50 [25] was 3.2%, the Activity (K562 [26]) was 7.4% and the IC50 (PBMC [27]) was 105 µM. The Activity (K562 [28]) was “inactive”, the IC50 (K562 [29]) was 15.5 µM and the Activity (K562 [30]) was “Active”. The IC50 (Daudi [31]) was 20.2 µM, the hemolysis at 9 times IC50 [32] was 2.4% and the IC50 (B16-F10 [33]) was 72.3 µM. It also gave a selectivity ratio at 24 h [34] of 6.9, an IC50 (Daudi [35]) of 46.2 µM and an Activity (K562 [36]) of 18.8%. For the same compound, the Activity (K562 [37]) was “Active”, the selectivity ratio at 24 h [38] was 8.9 and the Activity (K562 [39]) was “Active”. The Activity (Jurkat [40]) was 20.5%, the Activity (K562 [41]) was 26% and the Activity (Jurkat [42]) was “Active”. For the same compound, the IC50 (Jurkat [43]) was 33.7 µM, the Activity (Jurkat [44]) was “inactive” and the Activity (Jurkat [45]) was 41%. It also gave an Activity (K562 [46]) of 34.3%, an Activity (Jurkat [47]) of 6% and a hemolysis at 15 times IC50 [48] of 6.4%. For the same compound, the Activity (Jurkat [49]) was 29.2% and the selectivity ratio at 24 h [50] was 14.7.
